Laboratory results from ChEMBL document CHEMBL1124160, “Synthetic aci-reductones: 3,4-dihydroxy-2H-1-benzopyran-2-ones and their cis- and trans-4a,5,6,7,8,8a-hexahydro diastereomers. Antiaggregatory, antilipidemic, and redox properties compared to those of the 4-substituted 2-hydroxytetronic acids” (J Med Chem, 1988).

Experiments:
Assay type in all cases: functional, organism-based; call rule not given here
Homo sapiens [1] = organism: Homo sapiens; assay: Inhibition of arachidonic acid (AA) induced serotonin secretion
Summary of the method: (§1)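 Platelets in human platelet-rich plasma prelabeled with [14C]serotonin; dense-granule secretion read as released radioactivity. Compounds in deoxygenated 10 mM sodium phosphate/0.9% NaCl pH 7.4, given 1 min before ADP (1–5 μM), AA (0.2–1 mM) or U46619 (0.3–0.5 μM). Top drug levels 4000–5000 μM; mean ± SEM across donors.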

Homo sapiens [2] = organism: Homo sapiens; assay: Inhibition of arachidonic acid (AA) induced human platelet aggregation
Summary of the method: (§2)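 Human platelet-rich plasma from drug-free volunteers (no medication ≥10 days). Compounds prepared fresh in N2-deoxygenated 10 mM sodium phosphate/0.9% NaCl pH 7.4 (one in DMSO, final 0.14%), added 1 min before inducer: ADP 1–5 μM, AA 0.2–1 mM or U46619 0.3–0.5 μM. Turbidometric aggregometry; IC50 from light-transmittance amplitude at 6 min (ADP, secondary wave) or 4 min (AA, U46619); mean ± SEM over donors.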

Homo sapiens [3] = organism: Homo sapiens; assay: Inhibition of U-46,619 induced serotonin secretion; summary of the method: as §1
Homo sapiens [4] = organism: Homo sapiens; assay: Inhibition of adenosine diphosphate (ADP) induced human platelet aggregation; summary of the method: as §2
Homo sapiens [5] = organism: Homo sapiens; assay: Inhibition of adenosine diphosphate (ADP) induced serotonin secretion; summary of the method: as §1
Homo sapiens [6] = organism: Homo sapiens; assay: Inhibition of U-46,619 induced human platelet aggregation; summary of the method: as §2
Homo sapiens [7] = organism: Homo sapiens; assay: Inhibition of U-46,619 induced serotonin secretion; c=No response; summary of the method: as §1

| SMILES | IC50 (Homo sapiens [1]) [µM] | IC50 (Homo sapiens [2]) [µM] | IC50 (Homo sapiens [3]) [µM] | IC50 (Homo sapiens [4]) [µM] | IC50 (Homo sapiens [5]) [µM] | IC50 (Homo sapiens [6]) [µM] | IC50 (Homo sapiens [7]) |
| --- | --- | --- | --- | --- | --- | --- | --- |
| O=C1C(O)=C(O)OC12CCCC2 | > 4000 | > 4000 | > 4000 | > 4000 | > 4000 | > 4000 |  |
| O=C1C(O)=C(O)OC2CCCCC12 (configuration not stated) | > 4000 | > 4000 | > 4000 | 447 | 406 | > 4000 |  |
| O=C1C(O)=C(O)OC12CCCCC2 | > 4000 | > 4000 | > 4000 | > 3300 | > 3000 | > 4000 |  |
| O=C1C(O)=C(O)OC2CCCC[C@H]12 (some centres not stated) | > 4000 | > 4000 |  | 481 | 492 | 3090 | Not Active |
| O=C1C(O)=C(O)OC1c1ccc(Cl)cc1 (configuration not stated) | > 4000 | > 4000 | > 4000 | 1090 | 1210 | > 4000 |  |
| CC(C)(Oc1ccc(Cl)cc1)C(=O)O [CLOFIBRIC ACID] | > 3500 | > 3200 | 3080 |  |  | > 4000 |  |
| COc1ccc2c(c1)c(CC(=O)O)c(C)n2C(=O)c1ccc(Cl)cc1 [INDOMETHACIN] | 1 | 1 |  | 0.8 | 0.7 |  |  |
| CC(=O)Oc1ccccc1C(=O)O [ASPIRIN] | 95 | 89 |  | 59 | 50 |  |  |

Second part, the compound after the results:

| IC50 (Homo sapiens [1]) [µM] | IC50 (Homo sapiens [2]) [µM] | IC50 (Homo sapiens [3]) [µM] | IC50 (Homo sapiens [4]) [µM] | IC50 (Homo sapiens [5]) [µM] | IC50 (Homo sapiens [6]) [µM] | IC50 (Homo sapiens [7]) | SMILES |
| --- | --- | --- | --- | --- | --- | --- | --- |
| > 4000 | > 4000 | > 4000 | 1640 | 2180 | > 4000 |  | CC(C)(C)c1cc2oc(O)c(O)c(=O)c2cc1O |
| 407 | 253 | 345 | 522 | 450 | 422 |  | O=c1c(O)c(O)oc2ccc(-c3ccccc3)cc12 |
| 3410 | 3510 | > 4000 | 1420 | 1520 | > 4000 |  | O=c1c(O)c(O)oc2ccc(O)cc12 |
| 1550 | 3980 | 744 | 426 | 389 | 1110 |  | O=c1c(O)c(O)oc2cc3c(cc12)OCO3 |
| 1130 | 780 |  | 498 | 513 | 1400 |  | O=c1c(O)c(O)oc2ccc(Cl)cc12 |
| 925 | 561 | 3980 | 531 | 472 | 3410 |  | O=c1c(O)c(O)oc2ccccc12 |
